Source: article PMC5079537 (Cancer cell, 2016)

What was measured:
[1] = tested on: MDM2 and XIAP expression in ALL and NB cells; assay: Western blot for MDM2 and XIAP expression in cancer cells; type: cell-based, human
Outline: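 MDM2-overexpressing ALL lines (EU-1, EU-3) and NB lines (SH-EP1, NB-1691) were treated with test compounds for 24 hr. Time-course and dose-response runs were done in EU-1. Lysis was in Tris pH 7.6/NaCl/1% NP-40 buffer with phosphatase and protease inhibitors. Lysates were resolved by SDS-PAGE, transferred to nitrocellulose, probed for MDM2 and XIAP, and detected by chemiluminescence.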

[2] = tested on: caspases 3, 7 and 9, PARP; assay: Western blot and ELISA for caspase activation and PARP cleavage; type: cell-based, human; settings: ALL and NB cells
Outline: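 Western blot of caspase-3 activation and PARP cleavage in cancer cells treated with test compounds at 1 or 10 μM, or a control compound at 10 μM, over a time course. Cells were lysed in 50 mM Tris pH 7.6, 150 mM NaCl, 1% NP-40 with phosphatase and protease inhibitors. Lysates were run on SDS-PAGE, transferred to nitrocellulose, probed with specific antibodies and detected by chemiluminescence.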

MDM2 RING protein [3] = target: T1, MDM2 RING protein (Homo sapiens, UniProt Q00987); assay: Fluorescent titration binding assay
Outline: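 Binding to GST-MDM2 RING protein measured by fluorescence titration, using the protein's intrinsic fluorescence (excitation 280 nm, emission 335 nm). Protein titrated with increasing test compound concentrations. Relative change in fluorescence intensity traced and normalised to derive binding Kd.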

[4] = tested on: human normal bone marrow mononuclear (NBMM) cells; assay: WST cytotoxic assay on normal bone marrow cells; type: cell-based
Outline: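 Normal human bone marrow mononuclear cells came from five consenting donors under IRB approval. Cells in 96-well plates got a range of test compound concentrations for 20 hr, then WST (25 μg/well) for another 4 hr. OD read at 450 nm against 620 nm reference. Mean ± SD of three independent experiments.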

[5] = tested on: 12 cancer cell lines (6 ALL and 6 NB); type: cell-based; settings: 24 hr
[6] = tested on: endogenous MDM2 in cancer cells; assay: IP-Western blot for ubiquitination of endogenous MDM2; type: cell-based, human
Outline: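 EU-1 cells treated with 10 μM test compound or a control compound. Lysed in Tris pH 7.6/NaCl/NP-40 buffer with protease and phosphatase inhibitors, cleared, then immunoprecipitated with anti-MDM2 on protein G/protein A-agarose. Immunoprecipitates run on SDS-PAGE, transferred to nitrocellulose, probed with anti-ubiquitin and detected by chemiluminescence.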

XIAP IRES [7] = assay: Fluorescent titration binding assay; settings: read-out: binding Kd to XIAP IRES
Outline: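 Fluorescence-labelled XIAP IRES RNA (excitation 485 nm, emission 530 nm) titrated with increasing test compound concentrations. Relative change in fluorescence intensity traced and normalised to derive binding Kd.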

[8] = tested on: NBMM cells (normal human hematopoiesis); assay: Clonogenic analyses for CFU-GM and BFU-E; type: cell-based; settings: colonies after 14 days
p53 in EU-1 cells [9] = assay: CHX pulse-chase assay, p53 turnover; type: cell-based, human; settings: control less than 30 min
MYCN IRES = assay: Dicistronic reporter assay, control IRES; type: cell-based
XIAP IRES [10] = assay: Dicistronic reporter assay; type: cell-based; settings: dicistronic plasmid pRL-xi-FL
[11] = tested on: EU-1 leukemia cells in SCID mice; assay: EU-1 leukemia xenograft in SCID mice; type: in vivo
EU-1 cells = assay: Annexin-V FITC staining for apoptosis; type: cell-based, human; settings: 10 μM
Outline: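 EU-1 cells treated with 10 μM test compound were washed in PBS and stained with FITC-annexin V and 7-AAD using a kit per the maker's protocol. Read by fluorescence microscopy (annexin V green, 7-AAD red) and by flow cytometry. For flow quantitation, cells were treated for 24 hr. Mean of three independent experiments, bars ± SD.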

MDM2 in EU-1 cells = assay: CHX pulse-chase assay, MDM2 turnover; type: cell-based, human; settings: 10 μM for 4 hr, control greater than 90 min
p53 in EU-1 cells [12] = assay: Western blot for p53 expression; type: cell-based, human; settings: 1 μM MX3 or 10 μM MX69, 2 to 8 hr after treatment
[13] = tested on: Hsd:ICR (CD-1) normal mice; settings: 100 mg/kg
[14] = tested on: Hsd:ICR (CD-1) normal mice; assay: Maximum tolerated dose; type: in vivo; settings: doses between 25 and 200 mg/kg i.p., 3 days/week x 2 courses
MDM2 RING protein [15] = target: T1, MDM2 RING protein; assay: ITC binding assay; settings: read-out: binding Kd to MDM2 RING protein

T1 sequence (Q00987 438-479 limits assumed): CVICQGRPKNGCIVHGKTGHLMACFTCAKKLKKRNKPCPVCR

O=C1c2c(O)ccc(O)c2C(=O)c2c(NCCNCCO)ccc(NCCNCCO)c21 [MX3, mitoxantrone, reference compound]
inhibition of MDM2 and XIAP protein expression [1]: inhibited expression of both MDM2 and XIAP | activation of caspases 3, 7 and 9 and cleavage of PARP [2]: activation of these caspases and cleavage of PARP were detected | binding to MDM2 RING protein (MDM2 RING protein [3]): neither of these leads bound | cell survival of NBMM ([4]; 2 μM, 24 hr): about 50% | cytotoxic effect [5]: most potent cytotoxic effect | ubiquitination of endogenous MDM2 [6]: induced ubiquitination | Kd (XIAP IRES [7]): 5.26 µM | inhibitory effect on BFU-E ([8]; 1 μM): severe inhibitory effects

Cc1ccc(NS(=O)(=O)c2ccc3c(c2)C2C=CCC2C(c2ccc(C(=O)O)cc2)N3)cc1C (stereo not drawn) [MX69]
inhibition of MDM2 and XIAP protein expression [1]: inhibited expression of both MDM2 and XIAP | p53 half-life (p53 in EU-1 cells [9]): remarkably increased | activity on the MYCN IRES (MYCN IRES): no activity | XIAP IRES-mediated translation of firefly luciferase (XIAP IRES [10]): inhibited | mice that died within 98–143 days after inoculation ([11]; 50 mg/kg i.p.): Forty | mice that died within 98–143 days after inoculation ([11]; 75 mg/kg i.p.): 20% | adverse effects (body weight, fur pattern) ([11]; up to 40-days post-treatment): no adverse effects | Annexin-V positive cells (EU-1 cells): over 90% | activation of caspases 3, 7 and 9 and cleavage of PARP [2]: activation of these caspases and cleavage of PARP were detected | Kd (MDM2 RING protein [3]; read-out: binding Kd to MDM2 RING protein): 2.34 µM | cell survival of NBMM ([4]; 2–8 μM for 24 hr): over 90% | MDM2 half-life (MDM2 in EU-1 cells): < 30 min | p53 protein levels (p53 in EU-1 cells [12]): significantly increased | cytotoxic effect [5]: significant cytotoxic effect | ubiquitination of endogenous MDM2 [6]: induced ubiquitination | ALT [13]: no significant increases | AST [13]: no significant increases | BUN [13]: no significant increases | PLT [13]: no significant decreases | WBC [13]: no significant decreases | histopathology of heart, liver and kidney [13]: no evidence of toxicity | tolerability, deaths by day 30 [14]: well tolerated, with no deaths | Kd (MDM2 RING protein [15]): 2.75 µM | inhibitory effect on BFU-E ([8]; 10 μM): little inhibitory effect | inhibitory effect on CFU-GM ([8]; 10 μM): little inhibitory effect
